Experimental data published in PMC8162940 (Nature chemical biology, 2021).

Tests used:
IL-2 = IL-2 secretion from stimulated Jurkat cells; type: cell-based, human; conditions: Jurkat cells pre-treated with 1 μM for 18h, then stimulated 24h
Outline: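 Jurkat cells were pre-incubated 18 h with 1 μM test compound, then activated with ImmunoCult CD3/CD28 activator for 24 h, and supernatant IL-2 was measured by AlphaLISA. Mean ± SD of 3 (unstimulated) or 4 (stimulated) biological samples, representative of 2 experiments. Two-way ANOVA with Bonferroni correction.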

Ikaros = Ikaros (Mus musculus, UniProt Q03267+Q8C7D2, I391V); experiment: Ikaros levels in murine splenocytes, flow cytometry; type: cell-based; conditions: Crbn^I391V/I391V but not wildtype cells, 1 μM, 16h
Sequence of Ikaros (Q03267 whole entry): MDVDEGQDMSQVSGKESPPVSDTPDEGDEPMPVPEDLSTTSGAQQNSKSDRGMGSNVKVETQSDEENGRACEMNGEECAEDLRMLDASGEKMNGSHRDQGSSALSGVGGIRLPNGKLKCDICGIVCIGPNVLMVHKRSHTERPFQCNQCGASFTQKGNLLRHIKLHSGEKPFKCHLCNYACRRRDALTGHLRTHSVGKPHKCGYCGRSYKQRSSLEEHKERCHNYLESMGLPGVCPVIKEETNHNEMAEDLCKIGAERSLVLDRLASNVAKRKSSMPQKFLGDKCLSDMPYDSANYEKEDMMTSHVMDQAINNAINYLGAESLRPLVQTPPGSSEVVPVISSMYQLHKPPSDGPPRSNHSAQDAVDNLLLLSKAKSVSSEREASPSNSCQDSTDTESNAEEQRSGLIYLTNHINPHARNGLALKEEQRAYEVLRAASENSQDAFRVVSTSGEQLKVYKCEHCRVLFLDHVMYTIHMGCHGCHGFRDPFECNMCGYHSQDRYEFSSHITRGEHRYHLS
Sequence of Ikaros (Q8C7D2 whole entry I391V): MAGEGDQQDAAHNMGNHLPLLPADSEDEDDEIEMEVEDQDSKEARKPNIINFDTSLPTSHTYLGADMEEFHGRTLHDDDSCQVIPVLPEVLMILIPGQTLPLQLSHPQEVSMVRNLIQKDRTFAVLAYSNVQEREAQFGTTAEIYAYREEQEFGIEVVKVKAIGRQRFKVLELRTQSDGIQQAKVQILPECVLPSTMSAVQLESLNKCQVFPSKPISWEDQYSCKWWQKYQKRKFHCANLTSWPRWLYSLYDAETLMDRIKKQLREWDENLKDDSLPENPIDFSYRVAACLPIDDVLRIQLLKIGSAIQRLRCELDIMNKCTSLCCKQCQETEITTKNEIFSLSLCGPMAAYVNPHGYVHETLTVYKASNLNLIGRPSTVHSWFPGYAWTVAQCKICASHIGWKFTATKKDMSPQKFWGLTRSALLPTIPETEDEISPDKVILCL
Sequence of Ikaros (Q3U1J4 whole entry partner): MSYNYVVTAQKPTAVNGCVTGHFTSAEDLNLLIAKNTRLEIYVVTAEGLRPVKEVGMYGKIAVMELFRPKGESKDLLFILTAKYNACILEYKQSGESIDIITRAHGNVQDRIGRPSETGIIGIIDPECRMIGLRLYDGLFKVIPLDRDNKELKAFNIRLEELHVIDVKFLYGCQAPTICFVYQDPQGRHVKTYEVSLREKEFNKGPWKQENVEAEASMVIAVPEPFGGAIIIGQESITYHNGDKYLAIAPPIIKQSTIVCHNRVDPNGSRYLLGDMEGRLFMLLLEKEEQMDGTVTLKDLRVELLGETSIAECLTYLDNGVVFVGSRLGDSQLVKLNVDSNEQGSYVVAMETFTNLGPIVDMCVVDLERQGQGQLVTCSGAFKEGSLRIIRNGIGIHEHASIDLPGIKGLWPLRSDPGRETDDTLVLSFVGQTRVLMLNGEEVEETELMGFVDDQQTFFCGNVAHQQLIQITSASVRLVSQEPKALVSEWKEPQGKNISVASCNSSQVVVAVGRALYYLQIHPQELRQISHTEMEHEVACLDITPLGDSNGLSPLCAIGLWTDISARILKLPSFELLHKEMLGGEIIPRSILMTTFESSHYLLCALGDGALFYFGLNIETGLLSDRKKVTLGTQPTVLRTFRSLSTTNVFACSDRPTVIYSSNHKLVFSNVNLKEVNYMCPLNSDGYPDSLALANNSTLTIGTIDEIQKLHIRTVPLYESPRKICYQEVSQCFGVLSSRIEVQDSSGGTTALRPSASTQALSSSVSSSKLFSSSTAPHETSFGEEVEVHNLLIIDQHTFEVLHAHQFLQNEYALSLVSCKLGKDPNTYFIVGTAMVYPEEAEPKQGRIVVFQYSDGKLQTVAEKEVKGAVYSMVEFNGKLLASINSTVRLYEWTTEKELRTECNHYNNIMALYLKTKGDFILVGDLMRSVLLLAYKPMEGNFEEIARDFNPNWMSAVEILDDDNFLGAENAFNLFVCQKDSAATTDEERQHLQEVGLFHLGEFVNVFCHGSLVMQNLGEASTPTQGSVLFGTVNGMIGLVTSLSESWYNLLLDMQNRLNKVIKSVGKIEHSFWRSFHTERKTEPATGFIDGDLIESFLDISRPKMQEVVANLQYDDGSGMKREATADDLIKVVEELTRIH

Ikaros degradation in splenocytes (Ikaros): induced selective degradation of Ikaros
SMILES: Nc1cccc2c1CN(C1CCC(=O)NC1=O)C2=O (centres unmarked) [lenalidomide]
IL-2 secretion (IL-2): enhanced IL-2 secretion
